Screening results: PubChem, several laboratories
Most compounds without a hit are left out; they make up all but 1.8% or so of the library.
Casp6 inh: human caspase-6 inhibitors, primary screen, biochemical, VEID-R110 fluorescence, single point, set 2; 350,000 compounds, 0.53% hits; purified caspase-6, Z-VEID-R110 cleavage fluorescence; inhibition, % at 12.5 µM; P55212;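 active means mean inhibition across replicates at least about 35%, with every replicate also reaching that limit, limit read from the data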
Target sequence (P55212 24-179 limits assumed): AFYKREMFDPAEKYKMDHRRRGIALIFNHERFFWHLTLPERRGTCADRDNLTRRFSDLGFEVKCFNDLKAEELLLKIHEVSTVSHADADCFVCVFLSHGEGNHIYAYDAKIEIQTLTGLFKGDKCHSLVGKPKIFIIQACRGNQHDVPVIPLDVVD
Target sequence (P55212 194-293 limits assumed): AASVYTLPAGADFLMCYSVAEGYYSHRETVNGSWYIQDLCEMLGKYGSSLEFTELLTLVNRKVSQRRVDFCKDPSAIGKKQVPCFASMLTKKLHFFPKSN
LEDGF integ inh: blockers of LEDGF/p75-dependent integrase strand transfer – biochemical, TR-FRET, high throughput, primary screen | HIV-1 integrase (with human LEDGF/p75) | TR-FRET IN-LEDGF/p75 DNA integration, Eu/Cy5 | inhibition, % at 3.7 µM | 370,000 compounds, 0.64% hits | AID 743269, 2014;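 active means inhibition above the screen-wide mean plus 3 SD, cut at about 13% in these data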;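 further: signal is the Cy5 over europium emission ratio at 671 and 618 nm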
MBD2 inh: inhibitors of MBD2 binding to methylated DNA, primary screen, biochemical, TR-FRET, DNA-binding domain, human; Methyl-CpG-binding domain protein 2 (Homo sapiens), Q9UBB5; 370,000 compounds, 0.31% hits; MBD2 binding to methylated oligonucleotide; inhibition, % at 4.4 µM; AID 686964, 2013; in the data active means inhibition above about 13%
UHRF1 MBD2 ctr: UHRF1 methylated DNA binding inhibitors, primary screen, counter-screen for MBD2 inhibitor project, biochemical, TR-FRET, human UHRF1, single concentration; E3 ubiquitin-protein ligase UHRF1 (Homo sapiens), Q96T88; UHRF1 binding to methylated oligo; inhibition, % at 4.4 µM; 370,000 compounds, 0.75% hits; AID 687016, 2013; in the data active means inhibition above about 21%;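 further: UHRF1 SRA domain binding a hemimethylated CpG hairpin DNA probe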
TDP2 absorb: human TDP2 enzyme inhibitors, primary screen, biochemical, epi absorbance, recombinant enzyme | Tyrosyl-DNA phosphodiesterase 2 (Homo sapiens), O95551 | T5PNP hydrolysis, p-nitrophenol absorbance 415 nm | inhibition, % at 12.8 µM | 370,000 compounds, 0.34% hits | AID 720702, 2013;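 active means inhibition above the mean of all tested compounds plus 3 SD, set per campaign, cut at about 25% in these data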
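System: recombinant human TDP2 / Amount: 120 nM TDP2 per well / Also added: 5 mM T5PNP chromogenic substrate / Doses: 12.8 µM single point, 1% DMSO / Incubation: 2 h at 37 °C / Detection: p-Nitrophenol epi absorbance / Evaluation: % inhibition relative to enzyme-containing and enzyme-free wells / Repeats: singlicate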
NSD2 inh: NSD2 histone methyltransferase inhibitors, primary screen, biochemical, AlphaScreen, single concentration, set 2. inhibition, % at 12.5 µM. NSD2 peptide methylation, 120 min. 310,000 compounds, 0.54% hits. AID 743445, 2014; in the data active means inhibition above about 50%
IN multimer up: HIV-1 IN multimer formation enhancers, counter-screen for LEDGF/p75 integration inhibitor project, biochemical, TR-FRET; shares compounds with LEDGF integ inh; TR-FRET HIV-1 integrase multimerization; activation, % at 7.7 µM; 2,000 compounds, 17% hits; in the data active means activation above about 8.9%
TR-FRET interf: TR-FRET optical interference artefacts, confirmation, artefact control for LEDGF/p75-dependent integration inhibitor project, biochemical, HIV-1 IN multimerization | shares compounds with LEDGF integ inh | TR-FRET optical interference counterscreen | inhibition, % at 7.7 µM | 2,000 tested, under 10 active | AID 1053135, 2014;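 active means inhibition above the mean over all tested compounds plus 3 SD, which no compound reached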
IN-LEDGF confirm: inhibitors of HIV-1 IN-LEDGF/p75 DNA integration, confirmation, biochemical, TR-FRET; TR-FRET LEDGF/p75-dependent HIV-1 integration; shares compounds with LEDGF integ inh; AID 1053136, 2014; inhibition, % at 3.7 µM; 2,000 compounds, 36% hits; in the data active means inhibition above about 14%
AlphaScreen art: AlphaScreen signal interference with preloaded methylated product, dose response, artefact control for NSD2 inhibitor project, biochemical, cherry-picked samples; AlphaScreen artifact counterscreen, preloaded methylated H4 peptide; AC35, µM (series often up to 10 µM); AID 1053174, 2014; shares compounds with NSD2 inh; 1,500 compounds, 9.4% hits; call rule not given here
Numbers stand for hits; 0 = inactive; - = no result given.

SMILES	Casp6 inh	LEDGF integ inh	MBD2 inh	UHRF1 MBD2 ctr	TDP2 absorb	NSD2 inh	AlphaScreen art	others
O=C(Cc1cccnc1)N1CCCCN2[C@H](CO)[C@@H](c3ccc(C#CC4CCCC4)cc3)[C@H]2C1	0	-	-	-	-	-	-
CN(C)c1ccc(/C=C/C=C/c2sc3ccccc3[n+]2C)cc1	0	0	0	0	0	57	10µM
C[n+]1c(-c2ccccc2)sc2ccccc21	0	0	0	0	0	0	-
COc1ccc(CN2C(=O)NC(=O)/C(=C\c3ccco3)C2=O)cc1	82	14	0	0	0	51	0	IN multimer up=0;TR-FRET interf=0;IN-LEDGF confirm=18
COC(=O)C1=Nc2ccccc2/C1=C\c1c(O)n(-c2ccc(Br)cc2)c(=O)[nH]c1=O	0	0	0	0	0	61	0
O=C(Cc1ccccn1)N1CCCCN2[C@@H](CO)[C@@H](c3ccc(-c4ccc(F)cc4)cc3)[C@@H]2C1	0	-	-	-	-	-	-
COc1ccc(C(CNC(=O)CCc2ccsc2)N(C)C)cc1 (centres undefined)	0	0	0	0	0	0	-
CCCCCSc1cc(OC)c(CCNC)cc1OC	-	0	0	0	0	61	0
CCOc1cccc(N2C(=O)/C(=C/c3ccco3)C(=O)NC2=S)c1	87	22	0	50	0	123	2.6µM	IN multimer up=9.8;TR-FRET interf=0;IN-LEDGF confirm=76
Cc1cccc(N2C(=O)/C(=C/N3CCN(C(=O)c4ccco4)CC3)C(=O)NC2=S)c1	-	0	0	0	0	0	-
O=[N+]([O-])c1ccc(N2CCCC2)c2ccncc12	0	0	0	0	0	71	0
COc1ccc(OC(=O)N(C)C[C@H]2OCc3ccccc3-c3c(n(C)c4ccccc34)C(=O)N([C@@H](C)CO)C[C@H]2C)cc1	0	-	-	-	-	-	-
CN(C)C(CNC(=O)Cc1ccc(Br)cc1)c1ccccc1 (centres undefined)	0	0	0	0	0	53	0
CC=Cc1ccc2n(c1=O)C[C@H]1[C@H](CO)[C@@H](C(=O)OC)[C@@H]2N1C(=O)CC (mixture of isomers)	0	-	-	-	-	-	-
C=C(C)c1cccc(C(C)(C)NC(=O)NC2CN3CCC2CC3)c1 (centres undefined)	-	0	0	0	0	51	0
COc1ccc(-c2ccc([C@H]3[C@H]4CN(C(=O)Cc5ccccc5)CCCCN4[C@H]3CO)cc2)cc1	0	-	-	-	-	-	-
O=C(NC1CN2CCC1CC2)c1cccc(Cl)c1 (centres undefined)	0	0	0	0	0	0	-
CC[n+]1c(/C=C/C=C/c2ccc(N(C)C)cc2)sc2ccccc21	0	0	0	0	0	81	3.7µM
COC(=O)C[C@H]1CC[C@H]2NC[C@H](O)COC[C@@H]2O1	0	-	-	-	-	-	-
